Blank lines part the entries; values can stand above or below the compound they belong to. Active and inactive are the calls of the source. The calls are words filed in the database; no cut-off is given here.
Experiments:
[1] = target: Tubulin (Bos taurus) (UniProt Q6B856+Q862L2+Q862F3); assay: Inhibition of [3H]-colchicine binding to bovine brain tubulin at 1 to 5 uM after 20 mins relative to control
Method in brief: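 Colchicine-binding inhibition in mixtures of 1 μM tubulin, 5 μM [3H]colchicine and test compound at 1 or 5 μM.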

[2] = system: HeLa; assay: Induction of ROS generation in human HeLa cells at 50 nM after 12 hrs by 2,7-dichlorodihydrofluorescein diacetate-staining based flow cytometry; assay type: functional, cell-based
Method in brief: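 HeLa cells exposed 3, 6, 12 or 24 h to 50, 100 or 250 nM, then stained with JC-1 for mitochondrial potential or H2-DCFDA for ROS. Analysed by flow cytometry.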

[3] = system: HeLa; assay: Induction of apoptosis in human HeLa cells assessed as decrease in bcl2 expression at 50 to 100 nM after 24 to 48 hrs by Western blot analysis; assay type: functional, cell-based
Method in brief: (§1)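 HeLa cells incubated with compound at indicated concentrations and times, then washed in ice-cold PBS and lysed 30 min on ice. 10 µg protein per lane run on SDS-PAGE, transferred to PVDF and blocked overnight at 4 °C in 5% BSA. Probed 2 h at room temperature for PARP, Mcl-1 or Bcl-2, detected by ECL, and reprobed for β-actin as loading control.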

[4] = system: HeLa; assay: Induction of cell cycle arrest in human HeLa cells assessed as arrest in mitotic phase at 50 nM after 24 hrs by p-histone H3 antibody staining based flow cytometry (reference value: 1.32%); assay type: functional
[5] = Cytotoxicity against HUVEC assessed as inhibition of cell growth; assay type: cell-based; settings: human, HUVEC cells
[6] = system: HeLa; assay: Induction of cell cycle arrest in human HeLa cells assessed as arrest in mitotic phase at 100 nM after 24 hrs by p-histone H3 antibody staining based flow cytometry (reference value: 1.32%); assay type: functional
[7] = target: T1, Epidermal growth factor receptor (Homo sapiens, UniProt P00533); assay: Inhibition of wild type EGFR (unknown origin) by bioluminescent ADP-glo kinase assay
T1 sequence (P00533 whole entry): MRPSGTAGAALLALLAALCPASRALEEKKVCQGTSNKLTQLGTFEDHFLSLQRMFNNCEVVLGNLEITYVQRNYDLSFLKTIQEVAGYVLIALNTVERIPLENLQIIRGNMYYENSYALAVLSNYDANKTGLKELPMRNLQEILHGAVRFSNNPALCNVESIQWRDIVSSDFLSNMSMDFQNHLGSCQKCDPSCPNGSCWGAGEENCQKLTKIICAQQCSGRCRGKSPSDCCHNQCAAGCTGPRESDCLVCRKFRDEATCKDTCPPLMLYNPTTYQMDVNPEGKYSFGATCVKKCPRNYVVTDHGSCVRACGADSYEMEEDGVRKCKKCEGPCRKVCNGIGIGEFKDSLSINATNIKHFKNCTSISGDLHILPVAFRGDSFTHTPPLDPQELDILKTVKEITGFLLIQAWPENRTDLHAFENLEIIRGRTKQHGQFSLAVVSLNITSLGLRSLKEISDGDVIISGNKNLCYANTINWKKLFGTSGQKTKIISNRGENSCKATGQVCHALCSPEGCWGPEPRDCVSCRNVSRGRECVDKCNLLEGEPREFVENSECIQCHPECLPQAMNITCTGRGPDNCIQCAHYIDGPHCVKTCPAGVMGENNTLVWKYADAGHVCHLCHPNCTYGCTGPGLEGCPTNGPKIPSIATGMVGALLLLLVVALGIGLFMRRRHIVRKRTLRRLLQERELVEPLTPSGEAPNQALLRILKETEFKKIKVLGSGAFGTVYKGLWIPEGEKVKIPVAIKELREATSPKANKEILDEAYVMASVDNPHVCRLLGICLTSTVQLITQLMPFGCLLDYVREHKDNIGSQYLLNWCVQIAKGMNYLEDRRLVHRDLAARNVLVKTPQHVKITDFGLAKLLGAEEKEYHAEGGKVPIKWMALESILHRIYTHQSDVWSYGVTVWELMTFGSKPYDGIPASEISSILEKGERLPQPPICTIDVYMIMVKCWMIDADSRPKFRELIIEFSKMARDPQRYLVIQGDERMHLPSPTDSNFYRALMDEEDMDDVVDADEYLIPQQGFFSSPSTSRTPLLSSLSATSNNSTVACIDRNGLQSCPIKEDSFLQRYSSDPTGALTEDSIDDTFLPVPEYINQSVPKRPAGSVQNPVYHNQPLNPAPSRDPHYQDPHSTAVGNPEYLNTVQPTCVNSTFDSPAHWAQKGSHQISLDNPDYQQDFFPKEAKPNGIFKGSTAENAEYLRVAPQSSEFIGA

[8] = system: RS4-11; assay: Antiproliferative activity against human RS4:11 cells after 72 hrs by MTT assay; assay type: functional, cell-based; settings: RS4-11, 72 h
Method in brief: (§2)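 Cells in medium with 10% FBS, seeded at 8×10^3 per well, 18 h at 37 °C, 5% CO2, then graded compound concentrations (DMSO ≤0.25%) for 72 h. Viability by MTT. […] Mean ± SE of dose-response curves from at least three independent experiments.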

[9] = system: Jurkat; assay: Induction of cell cycle arrest in human Jurkat cells assessed as accumulation at G2/M phase at 25 nM after 24 hrs by propidium iodide-stained flow cytometry; assay type: functional, cell-based
Method in brief: (§3)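 5×10^5 HeLa or Jurkat cells exposed 24 h, then collected, fixed in ice-cold 70% ethanol, treated with lysis buffer containing RNase A and 0.1% Triton X-100, and stained with PI. DNA content by flow cytometry. Mean ± SEM, three independent experiments.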

[10] = system: HUVEC; assay: Antivascular activity in HUVEC assessed as effect on mesh area at 10 to 100 nM after 1 hr by matrigel assay; assay type: functional, cell-based; settings: Homo sapiens
Method in brief: (§4)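 HUVECs (primary cord-derived, passages 1-6), 6×10^4 cells per well on Matrigel, left 6 h to form capillary tubes. Compound at 10 or 100 nM then added for 1 h. Five fields per well photographed at 10x, and network dimensional/topological parameters quantified. Mean ± S.E.M. of three independent experiments.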

[11] = system: HUVEC; assay: Antivascular activity in HUVEC assessed as effect on segment length at 10 to 100 nM after 1 hr by matrigel assay; assay type: functional, cell-based; settings: Homo sapiens; method in brief: as §4
[12] = system: B16; assay: Antitumor activity against mouse B16 cells allografted in C57BL/6 mouse assessed as reduction in tumor burden at 7.5 mg/kg, ip dosing starting on day 9 post tumor injection administered […] on day 9,11, 13 and 15 relative to control; assay type: functional; design: scale not given: the % may be the effect or the level left
Method in brief: (§5)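 Six-week-old male C57BL/6 mice injected subcutaneously in the dorsolateral flank with 2.5×10^5 BL6-B16 melanoma cells in PBS. Once tumors were palpable, ip dosing every other day on days 9, 11, 13 and 15 at 3 or 7.5 mg/kg in 50 µL DMSO. Vehicle controls; CA-4P 30 mg/kg reference. Tumor volume and body weight tracked; 5 mice/group, mean ± SEM.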

[13] = target: T1, Epidermal growth factor receptor; assay: Inhibition of EGF-induced EGFR phosphorylation at Y1068 in human HeLa cells at 1 uM pretreated for 6 hrs followed by EGF cells and measured after 15 mins by Western blot analysis; assay type: cell-based
Method in brief: (§6)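 HeLa cells treated 6 h with compound (10-1000 nM) or erlotinib, then stimulated with EGF for 15 min. EGF level is given as 50 ng/mL in the methods and 30 ng/mL in the figure legend. Lysates immunoblotted for total EGFR and phospho-Y1068, with β-actin as loading control.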

[14] = system: HUVEC; assay: Antivascular activity in HUVEC assessed as effect on total branching length at 10 to 100 nM after 1 hr by matrigel assay; assay type: functional, cell-based; settings: Homo sapiens; method in brief: as §4
[15] = system: Jurkat; assay: Antiproliferative activity against human Jurkat cells after 72 hrs by MTT assay; assay type: functional, cell-based; method in brief: as §2
[16] = system: HUVEC; assay: Antivascular activity in HUVEC assessed as effect on master junction at 10 to 100 nM after 1 hr by matrigel assay; assay type: functional, cell-based; settings: Homo sapiens; method in brief: as §4
[17] = system: HeLa; assay: Induction of apoptosis in human HeLa cells assessed as decrease in […] expression at 50 to 100 nM after 24 to 48 hrs by Western blot analysis; assay type: functional, cell-based; method in brief: as §1
[18] = system: B16; assay: Antitumor activity against mouse B16 cells allografted in C57BL/6 mouse assessed as reduction in tumor burden at 3 mg/kg, ip dosing starting on day 9 post tumor injection administered […] on day 9,11, 13 and 15 relative to control; assay type: functional; design: scale not given: the % may be the effect or the level left; method in brief: as §5
[19] = system: HeLa; assay: Antiproliferative activity against human HeLa cells after 72 hrs by MTT assay; assay type: functional, cell-based
[20] = system: A549; assay: Antiproliferative activity against human A549 cells after 72 hrs by MTT assay; assay type: functional, cell-based; settings: A549, 72 h
[21] = system: HUVEC; assay: Antivascular activity in HUVEC assessed as effect on nodes at 10 to 100 nM after 1 hr by matrigel assay; assay type: functional, cell-based; settings: Homo sapiens; method in brief: as §4
[22] = system: Jurkat; assay: Induction of apoptosis in human Jurkat cells at 50 nM after 24 to 48 hrs by Annexin V/propidium iodide-double staining-based flow cytometry; assay type: functional, cell-based; settings: TDE = time-dependent effect
Method in brief: (§7)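 HeLa or Jurkat cells exposed 24 or 48 h, then double-labelled with annexin-V-FITC and PI and analysed by flow cytometry for phosphatidylserine exposure.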

[23] = target: T2, Vascular endothelial growth factor receptor 2 (Homo sapiens, UniProt P35968); assay: Inhibition of wild type VEGFR2 (unknown origin) by bioluminescent ADP-glo kinase assay
T2 sequence (P35968 whole entry): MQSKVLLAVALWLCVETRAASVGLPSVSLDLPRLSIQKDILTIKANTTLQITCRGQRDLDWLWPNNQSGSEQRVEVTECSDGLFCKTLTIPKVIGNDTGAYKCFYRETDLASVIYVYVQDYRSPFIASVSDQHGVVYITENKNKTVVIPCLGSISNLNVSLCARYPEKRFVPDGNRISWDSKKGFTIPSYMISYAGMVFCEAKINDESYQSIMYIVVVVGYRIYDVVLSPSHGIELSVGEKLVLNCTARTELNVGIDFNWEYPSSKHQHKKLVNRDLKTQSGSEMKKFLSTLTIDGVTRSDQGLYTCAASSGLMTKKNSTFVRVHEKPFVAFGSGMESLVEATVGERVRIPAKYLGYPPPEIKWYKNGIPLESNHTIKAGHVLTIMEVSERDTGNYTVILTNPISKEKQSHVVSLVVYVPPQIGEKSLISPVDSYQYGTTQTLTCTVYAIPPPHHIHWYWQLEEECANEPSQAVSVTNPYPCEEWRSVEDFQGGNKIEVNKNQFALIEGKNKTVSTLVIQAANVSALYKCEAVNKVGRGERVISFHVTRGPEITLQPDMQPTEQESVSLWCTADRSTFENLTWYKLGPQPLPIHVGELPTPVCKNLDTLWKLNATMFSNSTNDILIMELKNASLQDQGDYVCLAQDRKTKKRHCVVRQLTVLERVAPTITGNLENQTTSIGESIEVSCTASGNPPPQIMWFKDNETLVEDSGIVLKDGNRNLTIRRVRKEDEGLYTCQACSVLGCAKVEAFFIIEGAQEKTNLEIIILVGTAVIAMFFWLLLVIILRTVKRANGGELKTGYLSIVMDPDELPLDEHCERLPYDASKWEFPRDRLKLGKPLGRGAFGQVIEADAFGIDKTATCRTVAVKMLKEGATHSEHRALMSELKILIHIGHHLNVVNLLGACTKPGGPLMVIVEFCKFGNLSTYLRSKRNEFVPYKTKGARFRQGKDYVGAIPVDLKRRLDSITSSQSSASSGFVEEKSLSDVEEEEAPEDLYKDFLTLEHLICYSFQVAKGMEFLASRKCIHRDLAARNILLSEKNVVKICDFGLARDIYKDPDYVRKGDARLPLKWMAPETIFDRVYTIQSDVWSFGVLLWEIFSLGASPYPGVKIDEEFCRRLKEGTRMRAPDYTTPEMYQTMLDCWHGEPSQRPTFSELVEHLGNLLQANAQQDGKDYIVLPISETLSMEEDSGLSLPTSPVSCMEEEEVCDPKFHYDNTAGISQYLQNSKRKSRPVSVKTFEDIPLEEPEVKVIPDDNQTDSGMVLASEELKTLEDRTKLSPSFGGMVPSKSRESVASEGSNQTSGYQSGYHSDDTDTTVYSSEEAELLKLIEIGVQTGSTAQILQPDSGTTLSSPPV

[24] = system: HUVEC; assay: Antivascular activity in HUVEC assessed as effect on number of meshes at 10 to 100 nM after 1 hr by matrigel assay; assay type: functional, cell-based; settings: Homo sapiens; method in brief: as §4
[25] = system: HeLa; assay: Induction of apoptosis in human HeLa cells at 50 nM after 24 to 48 hrs by Annexin V/propidium iodide-double staining-based flow cytometry; assay type: functional, cell-based; settings: TDE = time-dependent effect; method in brief: as §7
[26] = system: HeLa; assay: Induction of cell cycle arrest in human HeLa cells assessed as accumulation at G2/M phase at 25 nM after 24 hrs by propidium iodide-stained flow cytometry; assay type: functional, cell-based; method in brief: as §3
[27] = system: B16; assay: Antiproliferative activity against mouse B16 cells after 72 hrs by MTT assay; assay type: functional, cell-based; settings: B16, 72 h
[28] = target: Tubulin (Bos taurus, UniProt Q6B856+Q862L2+Q862F3); assay: Inhibition of bovine brain tubulin polymerization after 20 mins
Method in brief: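 Bovine brain tubulin (10 μM) preincubated with varying compound concentrations in 0.8 M monosodium glutamate, pH 6.6, at 30 °C, then chilled to 0 °C. 0.4 mM GTP added, mixtures warmed to 30 °C, assembly followed by turbidity at 350 nm.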

[29] = target: T1, Epidermal growth factor receptor; assay: Inhibition of EGF-induced EGFR phosphorylation at Y1068 in human HeLa cells pretreated for 6 hrs followed by EGF cells and measured after 15 mins by Western blot analysis; assay type: cell-based; method in brief: as §6
[30] = Toxicity in C57BL/6 mouse allografted with mouse B16 cells assessed as body weight loss at 3 to 7.5 mg/kg, ip dosing starting on day 9 post tumor injection administered […] on day 9,11, 13 and 15; assay type: organism-based; settings: in vivo; method in brief: as §5
[31] = system: HT-29; assay: Antiproliferative activity against human HT-29 cells after 72 hrs by MTT assay; assay type: functional, cell-based; settings: HT-29, 72 h
[32] = target: T2, Vascular endothelial growth factor receptor 2; assay: Inhibition of VEGFR2 (unknown origin)

Structure (SMILES): Cc1cc2cc(Nc3ncnc4cc(-c5ccccc5)sc34)ccc2[nH]1
IC50 [32]: 0.14 µM

Structure (SMILES): COc1cccc(-c2cc3ncnc(Nc4cc(OC)c(OC)c(OC)c4)c3s2)c1
IC50 [8]: 5.4 µM
IC50 [15]: 3 µM
IC50 [19]: 3.2 µM
IC50 [20]: 8.8 µM
IC50 [31]: 3.3 µM

Structure (SMILES): COc1ccc(/C=C\c2cc(OC)c(OC)c(OC)c2)cc1O [COMBRETASTATIN A4]
IC50 [8]: 0.001 µM

Structure (SMILES): COc1cc(Nc2ncnc3cc(-c4ccc([N+](=O)[O-])cc4)sc23)cc(OC)c1OC
IC50 [8]: 1.3 µM
IC50 [15]: 2 µM
IC50 [19]: 4.9 µM
IC50 [20]: 1.1 µM
IC50 [31]: 6.3 µM

Structure (SMILES): COc1cc(Nc2ncnc3cc(-c4ccc(Br)cc4)sc23)cc(OC)c1OC
inhibition [1]: 35%
IC50 [7]: 0.326 µM
IC50 [8]: 0.19 µM
IC50 [15]: 0.03 µM
IC50 [19]: 0.22 µM
IC50 [20]: 0.53 µM
IC50 [28]: 2.5 µM
IC50 [31]: 0.15 µM

Further lines, with some results ahead:

inhibition [1]: 76%
IC50 [7]: 0.03 µM
IC50 [8]: 0.002 µM
inhibition [13]: Active
IC50 [15]: 0.001 µM
IC50 [19]: 0.001 µM
IC50 [20]: 0.019 µM
IC50 [23]: > 1 µM
IC50 [27]: 0.0234 µM
IC50 [28]: 0.71 µM
inhibition [29]: Dose-dependent effect
IC50 [31]: 0.02 µM
Structure (SMILES): COc1cc(Nc2ncnc3cc(-c4ccc(C)cc4)sc23)cc(OC)c1OC
Activity [2]: Active
Activity [3]: Active
Activity [4]: 36.8 - 38%
GI50 [5]: 0.056 µM
Activity [6]: 49.4 - 50%
Activity [9]: Active
Activity [10]: Active
Activity [11]: Active
Activity [12]: 52.5%
Activity [14]: Active
Activity [16]: Active
Activity [17]: Active
Activity [18]: 28%
Activity [21]: Active
Activity [22]: Tde
Activity [24]: Active
Activity [25]: Tde
Activity [26]: Active
Activity [30]: Non-Toxic

inhibition [1]: 35%
IC50 [7]: 0.01 µM
IC50 [8]: 0.17 µM
IC50 [15]: 0.3 µM
IC50 [19]: 0.28 µM
IC50 [20]: 0.77 µM
IC50 [23]: > 1 µM
IC50 [28]: 2.5 µM
IC50 [31]: 0.25 µM
Structure (SMILES): COc1cc(Nc2ncnc3cc(-c4ccc(I)cc4)sc23)cc(OC)c1OC
